The record followed here is ChEMBL document CHEMBL2034866, “Design, synthesis and biological evaluation of a novel series of 1,3,4-oxadiazole bearing N-methyl-4-(trifluoromethyl)phenyl pyrazole moiety as cytotoxic agents” (Eur J Med Chem, 2012).

The term IC50 denotes the concentration needed to halve the response being measured. Low readings indicate greater potency, high ones weaker potency.

One assay deals with A549. The assay can be described thus: Cytotoxicity against human A549 cells after 24 hrs by MTT assay. As to conditions: A549, 24 h. In kind it is functional, cell-based. The procedure, abridged: (§1)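 Exponentially growing cells were seeded at 10⁴ cells/well and allowed to attach for 24 h. Compounds were dissolved in 0.1% DMSO, diluted in medium and added across 1–100 for 24 h; controls received medium with 0.1% DMSO. MTT (1 mg/mL) was added for 4 h at 37 °C, formazan was solubilised in DMSO and A540 read. Assays were run in triplicate, with % cytotoxicity calculated from control-, blank- and test-well absorbances.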

In assay [1] the test system is MCF7. The assay can be described thus: Cytotoxicity against human MCF7 cells after 24 hrs by MTT assay. The conditions noted are these: for IC50: MCF7, 24 h. In kind it is functional, cell-based. The method in brief: as §1
On the technique in general: Tetrazolium dyes change colour on reduction, which living cells bring about.

Assay [2] in a line: Cytotoxicity against mouse EAC cells after 24 hrs by MTT assay. The assay is classed as functional, cell-based. The conditions noted are these: Ehrlich. The method in brief:
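Mouse Ehrlich ascites tumour cells were given at least one in vitro passage before use, then plated at 10⁴ cells/well with 24 h attachment. Compounds in 0.1% DMSO/medium were tested at 1–100 for 24 h against vehicle controls. MTT (1 mg/mL) was applied for 4 h at 37 °C, formazan dissolved in DMSO and A540 read. Done in triplicate; % cytotoxicity was taken relative to control and blank absorbances.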

Assay [3] relates to MCF7. The experiment in a line: Cytotoxicity against human MCF7 cells after 72 hrs by MTT assay. As to conditions: MCF7, 72 h. In kind it is functional, cell-based. The procedure, abridged: (§2)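 Time-course MTT: MCF-7 cells were seeded at 5 × 10³ cells/well and exposed to compounds at 1–50. % cytotoxicity and IC50 were determined at 24, 48 and 72 h using MTT read-out at 540 nm. Each experiment was performed independently three times and reported as mean ± SD.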

Assay [4] has as its system MCF7. The experiment in a line: Cytotoxicity against human MCF7 cells after 48 hrs by MTT assay. The assay is classed as functional, cell-based. As to conditions: MCF7, 48 h. The procedure, abridged:
as §2

The subject of assay [5] is MCF7. The assay can be described thus: Cytotoxicity against human MCF7 cells at 1 to 50 uM by MTT assay. The assay is classed as functional, cell-based. The conditions noted are these: TDE = time-dependent effect. The method in brief: as §2
The test system of assay [6] is MCF7. The assay can be described thus: Ratio of IC50 for human MCF7 cells after 24 hrs to IC50 for human MCF7 cells after 48 hrs by MTT assay. In kind it is functional. The method in brief: (§3)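 MCF-7 cells at 5 × 10³ cells/well were treated with compounds at 1–50, and MTT IC50 values were determined at 24, 48 and 72 h (three independent experiments, mean ± SD). The fold reduction is the 24 h IC50 divided by the 48 h or 72 h IC50.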

Assay [7] relates to MCF7. The experiment in a line: Ratio of IC50 for human MCF7 cells after 24 hrs to IC50 for human MCF7 cells after 72 hrs by MTT assay. In kind it is functional. The procedure, abridged: as §3

For `Cn1nc(-c2nnc(SCc3cccc(Cl)c3Cl)o2)cc1-c1ccc(C(F)(F)F)cc1`, the IC50 in the assay on A549 was 54.3 µM; with MCF7 [1], 32.2 µM; in assay [2], 36.8 µM.

Turning to `Cn1nc(-c2nnc(SCc3ccc(Cl)c(Cl)c3)o2)cc1-c1ccc(C(F)(F)F)cc1`, the IC50 with A549 was found to be 44.2 µM; in the assay on MCF7 [1], 27.2 µM; in assay [2] it was 46.2 µM.

Take `Cn1nc(-c2ccc(C(F)(F)F)cc2)cc1-c1nnc(SCc2cccc([N+](=O)[O-])c2)o1`: the IC50 (in the assay with MCF7 [1]; in assay [2]) was over 100 µM each time.

For `Cn1nc(-c2nnc(SCCc3ccc(F)cc3)o2)cc1-c1ccc(C(F)(F)F)cc1`, the IC50 was determined as 39 µM in the assay with A549; 18.1 µM in the assay on MCF7 [3]; 21.1 µM in the assay with MCF7 [4]; 25.2 µM in the assay on MCF7 [1]; 29.2 µM in assay [2]. In addition, the Activity result in the assay with MCF7 [1] is “Dose-dependent effect”; in the assay with MCF7 [5] it was “tde”.

Consider `Cn1nc(-c2nnc(SCCOc3ccccc3F)o2)cc1-c1ccc(C(F)(F)F)cc1`, for which the IC50 with A549 is 48.1 µM; in the assay on MCF7 [3], 14.2 µM; in the assay with MCF7 [4], 19.2 µM; in the assay with MCF7 [1] it was 23.1 µM; in assay [2], 25.2 µM. Also, the Activity entry in the assay on MCF7 [1] was “Dose-dependent effect”; in the assay with MCF7 [5] it was “tde”.

In the case of `Cn1nc(-c2nnc(SCc3c(F)cccc3F)o2)cc1-c1ccc(C(F)(F)F)cc1`, the IC50 in the assay on A549 came out at 38 µM; with MCF7 [3], 16.2 µM; with MCF7 [4], 20.5 µM; in the assay with MCF7 [1], 26.2 µM; in assay [2] it was 28.2 µM. Besides, the Activity result in the assay on MCF7 [1] is “Dose-dependent effect”; in the assay on MCF7 [5], “tde”.

On to `Cn1nc(-c2nnc(SCc3cccc([N+](=O)[O-])c3)o2)cc1-c1ccc(C(F)(F)F)cc1`, for which the IC50 (with MCF7 [1]; in assay [2]) was over 100 µM each time.

In the case of `COc1cccc2c1C(=O)c1c(O)c3c(c(O)c1C2=O)C[C@@](O)(C(=O)CO)C[C@@H]3O[C@H]1C[C@H](N)[C@H](O)[C@H](C)O1` [DOXORUBICIN], in the assay with A549, the IC50 was 3.28 µM.

For `Cn1nc(-c2ccc(C(F)(F)F)cc2)cc1-c1nnc(SCc2c(F)cccc2F)o1`, the IC50 with A549 came out at 72.2 µM; in the assay with MCF7 [1], 46.2 µM; in assay [2], 38.5 µM.

With `Cn1nc(-c2nnc(SCc3ccc(C(F)(F)F)cc3)o2)cc1-c1ccc(C(F)(F)F)cc1`, the “Ratio IC50” value was 1.75 in the assay on MCF7 [6] and 2.96 with MCF7 [7]. For the same compound, the IC50 in the assay with A549 is 29.2 µM; in the assay on MCF7 [3], 5.25 µM; with MCF7 [4] it was 8.86 µM; in the assay with MCF7 [1], 15.5 µM; in assay [2], 20.5 µM. Besides, the Activity entry with MCF7 [1] is “Dose-dependent effect”; in the assay with MCF7 [5] it was “tde”.

Take `Cn1nc(-c2nnc(SCc3ccc(Cl)cc3F)o2)cc1-c1ccc(C(F)(F)F)cc1`: the IC50 is 48.2 µM with A549; 9.8 µM in the assay with MCF7 [3]; 12.2 µM with MCF7 [4]; 18.2 µM in the assay on MCF7 [1]; 26.2 µM in assay [2]. The Activity entry was “Dose-dependent effect” in the assay on MCF7 [1] and “tde” in the assay on MCF7 [5].

As to `Cn1nc(-c2ccc(C(F)(F)F)cc2)cc1-c1nnc(SCCOc2ccccc2F)o1`, the IC50 was 68.1 µM in the assay with A549, 33.3 µM with MCF7 [1] and 35.1 µM in assay [2].

Take `Cn1nc(-c2nnc(S)o2)cc1-c1ccc(C(F)(F)F)cc1`: the results for the IC50 (in the assay with MCF7 [1]; in assay [2]) were over 100 µM and 68.2 µM, respectively.

On to `Cn1nc(-c2ccc(C(F)(F)F)cc2)cc1-c1nnc(SCCc2ccc(F)cc2)o1`, for which the IC50 in the assay on A549 came out at 84.2 µM; with MCF7 [1] it was 45.4 µM; in assay [2], 39.5 µM.

In the case of `Cn1nc(-c2ccc(C(F)(F)F)cc2)cc1-c1nnc(SCc2ccc(C(F)(F)F)cc2)o1`, the IC50 in the assay on A549 amounted to 39.8 µM; in the assay on MCF7 [1], 27.1 µM; in assay [2], 27.2 µM.

As to `Cn1nc(-c2ccc(C(F)(F)F)cc2)cc1-c1nnc(S)o1`, the IC50 is over 100 µM with MCF7 [1] and 75.3 µM in assay [2].

Consider `Cn1nc(-c2ccc(C(F)(F)F)cc2)cc1-c1nnc(SCc2cccc(Cl)c2Cl)o1`, for which the IC50 with A549 amounted to 84.2 µM; in the assay with MCF7 [1], 60.2 µM; in assay [2] it was 56.5 µM.
